System: MS2 coat protein
Experiment: apparent Kd, MS2 coat protein; higher = weaker binding; RNA-MaP array; FMN 200 µM where present
Outline: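 Green signal from SNAP-549-labelled MS2 coat protein was normalised to red-channel RNA signal and to the median Fmax of control clusters. The protein was titrated from 0.7 or 1.5 nM, doubling to 3 µM, without and then with constant ligand, over designs transcribed by stalled E. coli RNA polymerase on Illumina sequencing-chip clusters, in 100 mM Tris-HCl pH 7.5, 80 mM KCl, 4 mM MgCl2, BSA, DTT, yeast tRNA and Tween-20. The apparent Kd is the median of filtered per-cluster binding-curve fits.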

[1] = designed as: OFF switch for flavin mononucleotide, no ligand
[2] = ligand present: flavin mononucleotide, designed as: OFF switch for flavin mononucleotide
[3] = designed as: ON switch for flavin mononucleotide, no ligand
[4] = ligand present: flavin mononucleotide, designed as: ON switch for flavin mononucleotide

Sequence | apparent Kd [1] | apparent Kd [2] | apparent Kd [3] | apparent Kd [4]
AAGGACUGAAUAAAUAACUCAAAUACAUGAGGAUCACCCAUGUAGGAUAUCGUCAGGAAUACUGACGAGAAGGACAUACAGUCC | 14 nM | 20.2 nM | – | –
AGCACGGGAUUGGAGGAUAUGUUGUUUGCAACAUGAGGAUCACCCAUGUCUGAGGCUGAAAAGCAGCAGAAGGCCGAUACAACCA | – | – | 347 nM | 71.5 nM
AGAGCCGGCACUGAGGAUAUUCAUAUUAAAACAUGAGGAUCACCCAUGUAGGCCAGAAGGCCUUGGGAGAAGGCAGGUCGGCUCU | – | – | 407 nM | 29.5 nM
AAAUUGCUAGAGGAUAUCGGAUAGGAUCUAUUACGAGAAGGUUGGACAUGAGGAUCACCCAUGUUCUGUUGGGA | 23.8 nM | 23.5 nM | – | –
GCCAUCGCAUGAGGAUAUGCUCGGGUUUCCCGAGCAGAAGGCAUGUCGUAAGACAUGAGGAUCACCCAUGUAGUUAAGAUGGCA | – | – | 915 nM | 76.8 nM
UUGCGGUAGGAGAAGGACAGAGGCUUCAUUACAUACAUGAGGAUCACCCAUGUAGGAUAUCCUACCUAACGCGGACUCCUCCUG | 10.7 nM | 20.1 nM | – | –
ACGGCAAUCGAAGGAUAUGGUUACAUGAGGAUCACCCAUGUCUAGGGUCUAAUUAGGUAUAACUACCAGAAGGUCGAAGGCCUA | 67.6 nM | 72.5 nM | – | –
AGCUGGUGACAGCAUCCAUCAUGACAUGAGGAUCACCCAUGUAGAAGGCUGUACGGUUACCGUACAGAGGAUAUACAAUGAUGG | 7.73 nM | 8.21 nM | – | –
AUACAUGAGGAUCACCCAUGUAAUUAAUUAAUUAAUAAGAUCUAGGAUAUCAGCUCGUUUAGAGCUGAGAAGGAGAUCACAUGU | – | – | 23.4 nM | 13.1 nM
AAUCCACAUGAGGAUCACCCAUGUGAGGAUAUCGUGCAGAAAAAAAAAAAAAACUGCACGAGAAGGCACAUGGA | 160 nM | 69.1 nM | – | –
UUCGUGCAGCUUUGCUGUACGCGUACAUGAGGAUCACCCAUGUAGGAUAUGGUACGCUUUGCGUGCUAGAAGGAUAUGGAAAGG | 14.7 nM | 16.6 nM | – | –
UAAAAGCUAGGAUAUACAUGAGGAUCACCCAUGUACCGGCUUGGCCCUGGUCCUAAAUGUAGAAGGAGCACGCC | 15.2 nM | 23.9 nM | – | –
UUUUUGUGAGGAUAUACGUAGUAGAACAAUAGUACUACUACGUAGAAGGCACAUGAGGAUCACCCAUGUUCCUC | 47.6 nM | 339 nM | – | –
GCGUACAUAUCAGGAUAUCAUAUAAUUGUUUAACUCAGUGUAUACAUGAGGAUCACCCAUGUUCUUGAGAAGGGAUAUGUACGC | 9.08 nM | 9.76 nM | – | –
CCCGACUAGAAGUCGGUACGGAGGAGAAGGCGCCUCCUGGGUCCACAUGAGGAUCACCCAUGUGGCGAGGAUAUCCUCAGUUUU | 14.2 nM | 74 nM | – | –
UCGGCGCGAGGAUAUGCGGCUCCUGCUUCGGGCCGGAGCGUACAUGAGGAUCACCCAUGUAGAAGGCGCGCCGC | 12 nM | 13.9 nM | – | –
GGGUGAGCUCAAGGAUAUCCAAAUCGGUUACAUGAGGAUCACCCAUGUCCGGGCGAAUAAAGGCCGGAGAAGGUGAGGGCCCUC | – | – | 67.5 nM | 180 nM
UUCACGUCAGGAUAUCCAUAUUUCCGAAAUAACGGUACUUUGGAGAAGGGACAUGAGGAUCACCCAUGUCCUCG | – | 40.1 nM | – | –
CUUUUGUGAGGAUAUUAGUAGUAAAUAAAUAUAAUUACUACUGAGAAGGCACAUGAGGAUCACCCAUGUUCCUC | 34.1 nM | 186 nM | – | –
UGAUAGGACAGAGGAUAUACGUAUAUUCUCCUAAACAUGAGGAUCACCCAUGUAGAAGGCUGUCCUAUCUAAGUCGGAAACGAC | 5.4 nM | 23.4 nM | – | –
GACGGUGAUGUAGGAUAUACGCUGGAAUACAGCGUAGAAGGACAUGAGGAUCACCCAUGUAAAGUGUCUCCGAAUAACACCGUC | 35.3 nM | 68.6 nM | – | –

From the EternaBench riboswitch data
